“And” between values parts separate entries of the source, which are not always exact repeats. Identical values can stand only once.
Test system: HEK-293T
Assay: Multiplex assay against HEK293T
Assay type: toxicity, cell-based
Details: human
How it was run: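 Four dyes were applied at seeding to live cells: Hoechst33342, BioTracker Green Microtubule Cytoskeleton Dye, MitoTracker Red and Annexin V Alexa Fluor 680. Imaging after compound addition used a CQ1 microscope at 37°C and 5% CO2. CellPathfinder machine-learning gating then sorted cells into Hoechst high-intensity objects or normal cells, normal cells into healthy, pyknosed or fragmented nuclei, and pyknosed cells into mitotic or apoptotic, with tubulin, mitochondrial-mass and membrane-permeability phenotypes given as per cents of healthy-nucleus cells.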

[1] = 12 h, 1 µM, compound concentration 1 uM
[2] = 12 h, 10 µM, compound concentration 10 uM
[3] = 24 h, 1 µM, compound concentration 1 uM
[4] = 24 h, 10 µM, compound concentration 10 uM
[5] = 48 h, 1 µM, compound concentration 1 uM
[6] = 48 h, 10 µM, compound concentration 10 uM

CCNC1(C(N)=O)CCN(c2ncnc3c2nc(-c2ccccc2Cl)n3-c2ccc(Cl)cc2)CC1 [OTENABANT]
Population Apoptotic (%) [1]: 51% and 58% | Population Fragmented Nuclei (%) [1]: 8% | Population Healthy Nuclei (%) [1]: 80% and 76% | Population Hoechst High Intensity Objects (%) [1]: 10% and 6% | Population Membrane Permeable-Phenotype (%) [1]: 0% | Population Mitochondria Different-Phenotype (%) [1]: 48% and 66% | Population Mitotic Cells (%) [1]: 48% and 41% | Population Normal (%) [1]: 89% and 93% | Population Pyknosed Nuclei (%) [1]: 10% and 15% | Population Tubulin-Different-Phenotype (%) [1]: 52% and 44% | Total Cell Count [1]: 401 and 333 | Population Apoptotic (%) [2]: 46% and 63% | Population Fragmented Nuclei (%) [2]: 3% and 4% | Population Healthy Nuclei (%) [2]: 74% and 67% | Population Hoechst High Intensity Objects (%) [2]: 16% and 9% | Population Membrane Permeable-Phenotype (%) [2]: 0% | Population Mitochondria Different-Phenotype (%) [2]: 82% and 96% | Population Mitotic Cells (%) [2]: 53% and 36% | Population Normal (%) [2]: 83% and 90% | Population Pyknosed Nuclei (%) [2]: 22% and 27% | Population Tubulin-Different-Phenotype (%) [2]: 50% and 43% | Total Cell Count [2]: 381 and 251 | Population Apoptotic (%) [3]: 49% and 40% | Population Fragmented Nuclei (%) [3]: 8% and 12% | Population Healthy Nuclei (%) [3]: 80% and 75% | Population Hoechst High Intensity Objects (%) [3]: 5% | Population Membrane Permeable-Phenotype (%) [3]: 0% | Population Mitochondria Different-Phenotype (%) [3]: 43% and 47% | Population Mitotic Cells (%) [3]: 50% and 59% | Population Normal (%) [3]: 94% | Population Pyknosed Nuclei (%) [3]: 11% | Population Tubulin-Different-Phenotype (%) [3]: 44% and 41% | Total Cell Count [3]: 474 and 442 | Population Apoptotic (%) [4]: 40% and 64% | Population Fragmented Nuclei (%) [4]: 8% and 6% | Population Healthy Nuclei (%) [4]: 71% and 77% | Population Hoechst High Intensity Objects (%) [4]: 17% and 13% | Population Membrane Permeable-Phenotype (%) [4]: 1% and 0% | Population Mitochondria Different-Phenotype (%) [4]: 79% and 95% | Population Mitotic Cells (%) [4]: 59% and 35% | Population Normal (%) [4]: 82% and 86% | Population Pyknosed Nuclei (%) [4]: 19% and 15% | Population Tubulin-Different-Phenotype (%) [4]: 56% and 53% | Total Cell Count [4]: 452 and 283 | Population Apoptotic (%) [5]: 34% and 32% | Population Fragmented Nuclei (%) [5]: 12% and 8% | Population Healthy Nuclei (%) [5]: 78% and 82% | Population Hoechst High Intensity Objects (%) [5]: 4% | Population Membrane Permeable-Phenotype (%) [5]: 1% and 0% | Population Mitochondria Different-Phenotype (%) [5]: 29% and 30% | Population Mitotic Cells (%) [5]: 65% and 68% | Population Normal (%) [5]: 95% | Population Pyknosed Nuclei (%) [5]: 9% and 8% | Population Tubulin-Different-Phenotype (%) [5]: 30% | Total Cell Count [5]: 766 and 604 | Population Apoptotic (%) [6]: 52% and 70% | Population Fragmented Nuclei (%) [6]: 13% and 10% | Population Healthy Nuclei (%) [6]: 71% and 77% | Population Hoechst High Intensity Objects (%) [6]: 16% and 14% | Population Membrane Permeable-Phenotype (%) [6]: 2% and 0% | Population Mitochondria Different-Phenotype (%) [6]: 78% and 89% | Population Mitotic Cells (%) [6]: 47% and 29% | Population Normal (%) [6]: 83% and 85% | Population Pyknosed Nuclei (%) [6]: 15% and 12% | Population Tubulin-Different-Phenotype (%) [6]: 66% and 57% | Total Cell Count [6]: 560 and 325

Cc1noc(C)c1-c1cnc2c(-c3ccc(C(=O)O)cc3)cn([C@@H](C)c3ccccn3)c2c1 [PLX-51107]
Population Apoptotic (%) [1]: 5.67% and 10.17% | Population Fragmented Nuclei (%) [1]: 1.66% and 3.31% | Population Hoechst High Intensity Objects (%) [1]: 0% | Population Membrane Permeable-Phenotype (%) [1]: 0% and 7.14% | Population Mitotic Cells (%) [1]: 94.33% and 89.83% | Population Normal (%) [1]: 100% | Population Pyknosed Nuclei (%) [1]: 40.33% and 78.15% | Population Tubulin-Different-Phenotype (%) [1]: 2.51% and 7.14% | Population Apoptotic (%) [2]: 13.75% and 7.84% | Population Healthy Nuclei (%) [2]: 45.95% and 25.98% | Population Hoechst High Intensity Objects (%) [2]: 0% | Population Membrane Permeable-Phenotype (%) [2]: 0% | Population Mitotic Cells (%) [2]: 86.25% and 92.16% | Population Normal (%) [2]: 100% | Population Pyknosed Nuclei (%) [2]: 51.78% and 54.45% | Population Tubulin-Different-Phenotype (%) [2]: 4.23% and 5.48% | Total Cell Count [2]: 309 and 281 | Population Apoptotic (%) [3]: 9.2% and 11.02% | Population Fragmented Nuclei (%) [3]: 1.19% and 0.87% | Population Healthy Nuclei (%) [3]: 75.73% and 43.91% | Population Hoechst High Intensity Objects (%) [3]: 0% | Population Membrane Permeable-Phenotype (%) [3]: 0% | Population Mitochondria Different-Phenotype (%) [3]: 7.18% and 2.97% | Population Mitotic Cells (%) [3]: 90.8% and 88.98% | Population Normal (%) [3]: 100% | Population Pyknosed Nuclei (%) [3]: 23.08% and 55.22% | Population Tubulin-Different-Phenotype (%) [3]: 0.7% and 3.96% | Population Apoptotic (%) [4]: 10.67% and 13.49% | Population Healthy Nuclei (%) [4]: 62.01% and 40.13% | Population Hoechst High Intensity Objects (%) [4]: 0% | Population Membrane Permeable-Phenotype (%) [4]: 0% and 0.81% | Population Mitochondria Different-Phenotype (%) [4]: 8.3% and 4.84% | Population Mitotic Cells (%) [4]: 89.33% and 86.51% | Population Normal (%) [4]: 100% | Population Pyknosed Nuclei (%) [4]: 36.76% and 40.78% | Population Tubulin-Different-Phenotype (%) [4]: 0% and 5.65% | Total Cell Count [4]: 408 and 309 | Population Fragmented Nuclei (%) [5]: 6.3% and 3.02% | Population Healthy Nuclei (%) [5]: 84.08% and 65.66% | Population Hoechst High Intensity Objects (%) [5]: 0.14% and 0% | Population Membrane Permeable-Phenotype (%) [5]: 0.33% and 1.15% | Population Mitochondria Different-Phenotype (%) [5]: 5.35% and 6.9% | Population Mitotic Cells (%) [5]: 94.96% and 79.52% | Population Normal (%) [5]: 99.86% and 100% | Population Tubulin-Different-Phenotype (%) [5]: 0.33% and 2.87% | Population Healthy Nuclei (%) [6]: 78.62% and 47.53% | Population Hoechst High Intensity Objects (%) [6]: 0% | Population Membrane Permeable-Phenotype (%) [6]: 0.21% and 0.65% | Population Mitochondria Different-Phenotype (%) [6]: 10.49% and 12.34% | Population Mitotic Cells (%) [6]: 95.33% and 80.87% | Population Normal (%) [6]: 100% | Population Pyknosed Nuclei (%) [6]: 18.01% and 35.49% | Population Tubulin-Different-Phenotype (%) [6]: 0.43% and 6.49% | Total Cell Count [6]: 594 and 324

From ChEMBL document CHEMBL5724801, “EUbOPEN Chemogenomics Library - Multiplex” (2024)
